Measurements published in article PMC4698184 (Antiviral Research, 2015).

Assays:
HRV51 = assay: Cell-based inhibition assay; settings: Human rhinovirus sp., HRV51, WI-38, read-out: EC50 HRV51
Summary of the method: (§1)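 WI-38 cells, confluent or semi-confluent, at 37 °C were infected at MOI 0.05 for 1 h. Inoculum was then replaced with medium containing test compound (up to 100 μM) or DMSO (<0.1%). Cells were incubated up to 168 h, until 80–90% CPE. Virus yield was titrated by TCID50 (Reed–Muench), and EC50 was derived by curve fitting.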

EV-D68 = assay: Cell-based inhibition assay; settings: Enterovirus D, EVD68, WI-38, read-out: EC50 EV-D68
Summary of the method: as §1

HRV1B = assay: Cell-based inhibition assay; settings: Human rhinovirus sp., WI-38, read-out: EC50 HRV1B
Summary of the method: as §1

[1] = ref Dragovich et al., 1999; cited from earlier work
[2] = cited from earlier work
HRV strains = settings: read-out: EC50 against HRV strains; ref Patick et al., 2005; cited from earlier work

| Compound | EC50 (HRV51) [µM] | EC50 (EV-D68) [µM] | EC50 (HRV1B) [µM] | aqueous solubility [1] | oral bioavailability ([2]; ref Dragovich et al., 1999) | oral availability ([2]; ref Patick et al., 2005) | EC50 (HRV strains) [µM] |
| --- | --- | --- | --- | --- | --- | --- | --- |
| Cc1cc(CCCOc2c(C)cc(-c3noc(C(F)(F)F)n3)cc2C)on1 [Plecornaril, Pleconaril] | 0.07 ± 0.02 | 0.6 ± 0.14 | 0.27 ± 0.18 |  |  |  |  |
| CCOC(=O)/C=C/[C@H](C[C@@H]1CCNC1=O)NC(=O)[C@@H](CC(=O)[C@@H](NC(=O)c1cc(C)on1)C(C)C)Cc1ccc(F)cc1 [AG7088] | 0.05 ± 0.03 | 0.01 ± 0.003 | 0.02 ± 0.01 | poor aqueous solubility | low oral bioavailability |  |  |
| C#CC[C@@H](C(=O)N[C@H](/C=C/C(=O)OCC)C[C@@H]1CCNC1=O)n1cccc(NC(=O)c2cc(C)on2)c1=O [Compound 1 (Patick et al., 2005)] |  |  |  |  |  | orally available | < 0.1 |
